From article PMC11327602 (Heliyon, 2024)

Assays:
[1] = molecular target: jack bean urease (Canavalia ensiformis, UniProt P07374); assay: Urease inhibition assay; type: biochemical; conditions: for IC50: Enzyme (SEM ±) J.B Urease, IC50, mean ± SEM, 3 experiments
[2] = molecular target: Bacillus Pasteurii urease (Sporosarcina pasteurii, UniProt P41020); assay: Urease inhibition assay; type: biochemical; conditions: Enzyme (SEM ±) B.P Urease, IC50, mean ± SEM, 3 experiments
[3] = molecular target: α-Glucosidase (Saccharomyces cerevisiae, UniProt P53341); assay: α-Glucosidase inhibition assay; type: biochemical
Sequence of α-Glucosidase (P53341 whole entry): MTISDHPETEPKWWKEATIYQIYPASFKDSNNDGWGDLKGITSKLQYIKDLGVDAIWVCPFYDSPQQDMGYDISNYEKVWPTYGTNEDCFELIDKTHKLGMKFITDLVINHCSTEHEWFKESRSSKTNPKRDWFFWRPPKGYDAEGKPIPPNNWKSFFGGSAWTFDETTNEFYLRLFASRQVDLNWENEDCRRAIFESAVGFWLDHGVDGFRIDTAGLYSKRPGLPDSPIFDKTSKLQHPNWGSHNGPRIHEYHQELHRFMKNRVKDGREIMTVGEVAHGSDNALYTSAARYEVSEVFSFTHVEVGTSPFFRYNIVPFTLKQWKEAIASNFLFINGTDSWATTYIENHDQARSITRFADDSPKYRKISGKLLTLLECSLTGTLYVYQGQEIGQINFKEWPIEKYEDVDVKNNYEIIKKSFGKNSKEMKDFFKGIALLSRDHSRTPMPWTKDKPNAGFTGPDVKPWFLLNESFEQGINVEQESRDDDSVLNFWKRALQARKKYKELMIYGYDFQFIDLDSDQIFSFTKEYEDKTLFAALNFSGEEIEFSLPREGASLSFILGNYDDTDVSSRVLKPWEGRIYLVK
How it was run: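 Test compound (200–800 μg/mL) pre-incubated 5 min at 37 °C with 2 % w/v starch (sucrose) solution in 0.2 M Tris buffer, pH 8.0. 5 mM p-nitrophenyl-α-D-glucopyranoside added intermittently, then α-glucosidase (1 U/mL), 40 min at 35 °C. Stopped with […]; absorbance read at 405 nm. % inhibition = (control − sample)/control × 100; samples above 50 % taken to IC50.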

[4] = DPPH free radical scavenging activity; conditions: for IC50: read-out: DPPH scavenging IC50
[5] = ABTS method; conditions: for IC50: read-out: ABTS scavenging IC50
[6] = Superoxide anion scavenging assay; conditions: for IC50: read-out: superoxide anion scavenging IC50

Sequence of jack bean urease (P07374 whole entry, looked up): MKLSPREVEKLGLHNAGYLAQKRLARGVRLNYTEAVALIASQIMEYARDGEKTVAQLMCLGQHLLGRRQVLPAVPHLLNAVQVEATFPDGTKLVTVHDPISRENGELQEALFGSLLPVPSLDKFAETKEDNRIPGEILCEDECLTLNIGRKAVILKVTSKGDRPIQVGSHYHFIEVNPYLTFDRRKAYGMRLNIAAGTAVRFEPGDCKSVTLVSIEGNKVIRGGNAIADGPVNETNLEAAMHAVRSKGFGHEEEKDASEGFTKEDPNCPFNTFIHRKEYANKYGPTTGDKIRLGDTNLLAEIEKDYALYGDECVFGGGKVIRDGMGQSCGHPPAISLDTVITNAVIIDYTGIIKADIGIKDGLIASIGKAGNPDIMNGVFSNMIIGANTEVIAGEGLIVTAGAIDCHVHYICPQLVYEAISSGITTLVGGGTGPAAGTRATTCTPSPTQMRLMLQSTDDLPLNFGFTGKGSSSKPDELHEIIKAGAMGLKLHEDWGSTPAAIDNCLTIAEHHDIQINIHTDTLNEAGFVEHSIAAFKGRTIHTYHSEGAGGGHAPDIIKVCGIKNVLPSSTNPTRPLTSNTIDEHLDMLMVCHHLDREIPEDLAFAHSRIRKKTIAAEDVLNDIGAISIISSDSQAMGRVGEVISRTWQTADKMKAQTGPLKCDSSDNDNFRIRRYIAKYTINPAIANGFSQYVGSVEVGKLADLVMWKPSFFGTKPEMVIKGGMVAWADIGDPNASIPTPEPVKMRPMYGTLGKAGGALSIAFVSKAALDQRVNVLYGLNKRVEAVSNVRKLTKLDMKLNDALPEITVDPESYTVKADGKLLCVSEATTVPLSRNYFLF
Sequence of Bacillus Pasteurii urease (P41020 whole entry): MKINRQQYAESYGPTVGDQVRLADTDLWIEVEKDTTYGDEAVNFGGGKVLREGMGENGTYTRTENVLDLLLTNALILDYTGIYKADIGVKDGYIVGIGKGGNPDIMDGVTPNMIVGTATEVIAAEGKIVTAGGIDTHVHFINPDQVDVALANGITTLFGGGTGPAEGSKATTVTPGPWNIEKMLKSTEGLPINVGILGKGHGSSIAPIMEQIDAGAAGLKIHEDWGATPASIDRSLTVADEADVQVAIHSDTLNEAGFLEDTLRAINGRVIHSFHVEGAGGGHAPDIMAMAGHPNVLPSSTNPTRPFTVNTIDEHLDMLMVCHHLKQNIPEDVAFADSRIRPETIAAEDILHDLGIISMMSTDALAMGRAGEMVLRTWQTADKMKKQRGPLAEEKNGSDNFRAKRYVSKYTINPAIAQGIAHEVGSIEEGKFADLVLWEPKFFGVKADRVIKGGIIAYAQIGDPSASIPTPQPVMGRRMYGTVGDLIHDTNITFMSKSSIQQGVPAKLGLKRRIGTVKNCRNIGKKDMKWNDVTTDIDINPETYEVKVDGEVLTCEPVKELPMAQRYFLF
Sequence of Bacillus Pasteurii urease (P41021 whole entry partner): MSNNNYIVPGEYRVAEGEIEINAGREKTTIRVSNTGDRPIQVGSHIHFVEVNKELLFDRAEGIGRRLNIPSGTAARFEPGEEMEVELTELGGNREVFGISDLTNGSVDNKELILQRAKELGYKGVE
Sequence of Bacillus Pasteurii urease (P41022 whole entry partner): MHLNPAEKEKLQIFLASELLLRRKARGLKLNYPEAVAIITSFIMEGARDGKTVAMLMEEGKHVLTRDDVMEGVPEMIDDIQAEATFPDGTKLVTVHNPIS

Compound	Types of inhibition (urease) [1]	IC50 [1] [µM]	IC50 [2] [µM]	Type of Inhibition (α-glucosidase and α-amylase) [3]	DPPH % Scavenging ([4]; 25 μM) [%]	DPPH % Scavenging ([4]; 50 μM) [%]	DPPH % Scavenging ([4]; 75 μM) [%]	DPPH % Scavenging ([4]; 100 μM) [%]	IC50 [4] [µM]	ABTS % Scavenging ([5]; 10 μM) [%]	ABTS % Scavenging ([5]; 20 μM) [%]	ABTS % Scavenging ([5]; 30 μM) [%]	ABTS % Scavenging ([5]; 40 μM) [%]	ABTS % Scavenging ([5]; 50 μM) [%]	IC50 [5] [µM]	superoxide anion % scavenging ([6]; 25 μM) [%]	superoxide anion % scavenging ([6]; 50 μM) [%]	superoxide anion % scavenging ([6]; 75 μM) [%]	superoxide anion % scavenging ([6]; 100 μM) [%]	IC50 [6] [µM]	further results
CN(c1nccs1)S(=O)(=O)c1ccc(Cl)cc1 [Compound 37, 4-Chloro-N-methyl-N-(thiazol-2-yl)benzenesulfonamide]	Competitive	21.02 ± 0.21	25.4 ± 0.31	Non-competitive	19 ± 0.17	42.4 ± 0.8	66.8 ± 0.15	99.1 ± 0.21	57.1 ± 0.11	30.22 ± 0.22	41.25 ± 0.11	48.01 ± 0.12	65.5 ± 0.07	99.03 ± 0.15	34.11 ± 0.16	37 ± 0.21	43 ± 0.6	67 ± 0.03	99 ± 0.15	54 ± 0.15	inhibition against both enzymes (α-glucosidase and α-amylase), in words [3]: weak inhibition
CN(c1nccs1)S(=O)(=O)c1ccc(F)cc1 [Compound 38, 4-Fluoro-N-methyl-N-(thiazol-2-yl)benzenesulfonamide]	Competitive	24.31 ± 0.18	27.15 ± 0.14	Non-competitive	21.3 ± 0.11	67.3 ± 0.2	89.3 ± 0.05	95.01 ± 0.9	69.5 ± 0.1	13.2 ± 0.91	35.3 ± 0.42	41.2 ± 0.71	48.13 ± 0.11	79.3 ± 0.44	49.03 ± 0.15	31.5 ± 0.11	45.01 ± 0.5	55.7 ± 0.5	92.5 ± 0.03	67.6 ± 0.93	–
CN(c1nccs1)S(=O)(=O)c1ccc([N+](=O)[O-])cc1 [Compound 39, N-Methyl-4-nitro-N-(thiazol-2-yl)benzenesulfonamide]	Non-competitive	38.17 ± 0.01	43.71 ± 0.13	Non-competitive	15.04 ± 0.05	55.02 ± 0.08	77.08 ± 0.11	91.01 ± 0.34	43.02 ± 0.13	24.02 ± 0.05	39.01 ± 0.3	47.06 ± 0.1	72.11 ± 0.09	102.03 ± 0.01	36.09 ± 0.15	22.2 ± 0.01	48.5 ± 0.17	71.4 ± 0.34	93.8 ± 0.11	54.1 ± 0.55	inhibition against both enzymes (α-glucosidase and α-amylase), in words [3]: weak inhibition
